Measurements taken from publication PMC6391190 (Pharmacological research, 2019).
Where “and” joins values, the source holds several entries; their conditions need not be identical. Identical values can stand only once. Entries after “also recorded” stand apart in the source; their conditions may differ.

Experiments:
BCRP [1] = assay: qPCR of BCRP mRNA in BeWo trophoblast cells; format: cell-based, human; settings: for reversal of the effects of AEA on BCRP: SB366791 1 μM, GW6471 5 μM, GW9662 5 μM, PD98059; for inhibition of AEA-mediated down-regulation of BCRP mRNA: 0.1 μM, co-treatment with AEA 10 μM
BCRP [2] = assay: Hoechst 33342 transport; format: cell-based, human
BCRP [3] = assay: Zearalenone transport with HPLC measurement in BeWo cells; format: cell-based, human; settings: for percent efflux of zearalenone: BeWo
BeWo cells [4] = settings: for effect alone on BeWo cell viability: AEA 10 μM or Ko143 1 μM alone, data not shown
BeWo cells [5] = test system: BeWo cells
BCRP [6] = assay: BODIPY-glyburide Transwell transport across BeWo monolayers; format: cell-based, human; settings: for reduction of transepithelial transport of BODIPY-glyburide: after 2 h
BCRP promoter = assay: ChIP of p-CREB binding to the BCRP promoter in BeWo cells; format: cell-based, human; settings: 1 h
BCRP [7] = assay: Western blot of BCRP protein in human term placental explants; format: cell-based; settings: AEA 1 μM, 24 h, densitometry
[8] = cited from earlier work
human placental explants = assay: Morphology of placental explants; format: cell-based; settings: anandamide treatment; data not shown
[9] = test system: syncytialization-related genes (hCGα, syncytin-1, syncytin-2); assay: qPCR of syncytialization-related genes in human term placental explants; format: cell-based
Procedure, shortened: (§1)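 Term placental explants were cultured 24 h with AEA (1 μM, 0.05% ethanol final), replenished after 12 h. Explants were snap-frozen and homogenized in RNAzol (bead homogenizer, 4 min, 40 Hz). Reverse transcription used 1000 ng RNA with random primers and MultiScribe (25°C 10 min, 37°C 120 min, 85°C 5 min), then qPCR. Values are means of 3 placentas (3-6 samples each) ± SE.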

BCRP [10] = assay: Western blot of BCRP protein in BeWo cells; format: cell-based, human; settings: AEA 10 μM, 24 h
Procedure, shortened: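 BeWo cells exposed 24 h to AEA (10 μM) or vehicle; AEA was dissolved in ethanol. Cells were lysed in 20 mM Tris-HCl, 150 mM NaCl, 5 mM EDTA, 1% Triton X-100 with protease inhibitor cocktail. Western blotting detected BCRP at 72 kDa, with β-actin (42 kDa) as the loading control. Densitometry was performed.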

CREB = assay: Western blot of CREB phosphorylation in BeWo cells; format: cell-based, human; settings: 1 h
BCRP [11] = assay: qPCR of BCRP mRNA in human term placental explants; format: cell-based; settings: AEA 1 μM, 24 h
Procedure, shortened: as §1

[12] = test system: syncytialization markers (hCGβ, syncytin-2, syncytin-1, hCGα); assay: qPCR of syncytialization markers in BeWo trophoblast cells; format: cell-based, human
Procedure, shortened: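 BeWo cells took AEA (ethanol vehicle) either at 10 μM over a time course (including 18, 24 and 48 h, with time-matched vehicle controls) or at 0.01-10 μM for 24 h. Cells were scraped into RNAzol and homogenized. Reverse transcription used 1000 ng RNA with random primers (25°C 10 min, 37°C 120 min, 85°C 5 min), followed by qPCR; mean ± SE, n = 4.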

intracellular cAMP = assay: Measurement of intracellular cAMP; format: cell-based, human; settings: 1 h, BeWo
[13] = AEA 1 μM, 24 h, human term placental explants
[14] = forskolin 50 μM, 24h, data not shown

Compound: COc1cccc(NC(=O)/C=C/c2ccc(Cl)cc2)c1 [SB366791]
- reversal of the effects of AEA on BCRP (BCRP [1]; BeWo, data not shown): none of these chemicals reversed the effects of AEA

Compound: COc1ccc2c3c([nH]c2c1)[C@H](CC(C)C)N1C(=O)[C@H](CCC(=O)OC(C)(C)C)NC(=O)[C@@H]1C3 [Ko143]
- BCRP efflux activity (percent efflux of Hoechst 33342) (BCRP [2]; Ko143 1 μM present during assay, BeWo): 8%
- percent efflux of zearalenone (BCRP [3]; Ko143 1 μM): 49%
- effect alone on BeWo cell viability (BeWo cells [4]): Neither Ko143 nor AEA alone affected
- effect on AEA retention (BeWo cells [5]; Ko143 1 μM, 3H-AEA 100 nM, BeWo): had no impact
- reduction of transepithelial transport of BODIPY-glyburide (BCRP [6]; Ko143 1 μM, present during assay): 32%

Compound: C[C@H]1CCC[C@H](O)CCCCCc2cc(O)cc(O)c2C(=O)O1 [α-ZRN, α-zearalanol]
- LC50 values, AEA (BeWo cells [4]; human): 27.4 ± 9.1 µM
- LC50 values, Ko143 (BeWo cells [4]; human): 36.0 ± 10.1 µM

Compound: O=C(Nc1ccccc1)c1cc([N+](=O)[O-])ccc1Cl [GW9662]
- reversal of the effects of AEA on BCRP (BCRP [1]; BeWo, data not shown): none of these chemicals reversed the effects of AEA

Compound: C[C@H]1CCCC(=O)CCC/C=C/c2cc(O)cc(O)c2C(=O)O1 [ZLN, zearalenone]
- percent efflux of accumulated zearalenone (BCRP [3]; vehicle-treated BeWo cells, zearalenone 50 μM): 71%

Compound: Cc1c(C(=O)NN2CCCCC2)nn(-c2ccc(Cl)cc2Cl)c1-c1ccc(Cl)cc1 [rimonabant]
- inhibition of AEA-mediated down-regulation of BCRP mRNA (BCRP [1]; 24 h, BeWo): only partially inhibited

Compound: CCOc1ccc(-c2nc3ccc(-c4nc5ccc(N6CCN(C)CC6)cc5[nH]4)cc3[nH]2)cc1 [Hoechst 33342]
- percent efflux of Hoechst 33342 taken up (BCRP [2]; vehicle-treated/control BeWo cells, Hoechst 33342 5 μM): 35% and 33%

Compound: CCCCC/C=C\C/C=C\C/C=C\C/C=C\CCCC(=O)NCCO [AEA, anandamide]
- decrease of p-CREB binding to the BCRP promoter (BCRP promoter; AEA 10 μM): 68%
- down-regulation of BCRP protein (BCRP [7]): 30%
- half-life in vivo [8]: < 5 min
- changes to the morphology of the explants (human placental explants): did not induce any visible changes
- effect on ability of BeWo cells to efflux Hoechst 33342 (BCRP [2]; AEA 10 μM present during uptake and efflux phase (untreated cells)): did not impact
- BCRP efflux activity (percent efflux of Hoechst 33342) (BCRP [2]; AEA 10 μM, 24 h pre-treatment, BeWo): 15%
- percent efflux of zearalenone (BCRP [3]; AEA 10 μM, 24 h): 33%
- reduction of hCGα mRNA expression [9, 13]: 48%
- reduction of syncytin-1 mRNA expression [9, 13]: 25%
- syncytin-2 mRNA expression ([9]; AEA treatment of placental explants, data not shown): unchanged
- effect alone on BeWo cell viability (BeWo cells [4]): Neither Ko143 nor AEA alone affected
- BCRP protein expression (BCRP [10]): reduced protein expression
- reduction in the intracellular concentration of AEA (BeWo cells [5]; human, 30 min, 100 nM): 44%
- forskolin-induced phosphorylation of CREB (CREB; AEA 10 μM co-treated with forskolin 50 μM): completely inhibited; also recorded: abolished
- p-CREB relative to total CREB protein (CREB; AEA 10 μM): no p-CREB was detected
- reduction of transepithelial transport of BODIPY-glyburide (BCRP [6]; AEA 10 μM, 24 h): 20%
- reduction of BCRP mRNA expression (BCRP [11]): 46%
- lowering of hCGβ mRNA expression ([12]; AEA 0.01 μM, 24 h, BeWo): 71%
- lowering of syncytin-2 mRNA expression ([12]; AEA 1 μM, 24 h, BeWo): 40%
- decrease of hCGβ mRNA expression ([12]; AEA 10 μM, 18 and 24 h, BeWo): 40-50%
- decrease of syncytin-2 mRNA expression ([12]; AEA 10 μM, 18 and 24 h, BeWo): 40-50%
- expression of syncytin-1 or hCGα mRNAs ([12]; BeWo cells, data not shown): did not alter
- time of maximal reduction of BCRP mRNA (BCRP [1]; AEA 10 μM, BeWo, return to control levels by 48 h): 24 h
- lowest concentration at which repression of BCRP was observed (BCRP [1]; BeWo cells): 10 nM
- decrease of BCRP mRNA expression (BCRP [1]; all AEA concentrations between 0.01 μM and 10 μM, 24 h, BeWo): 30-50%
- basal intracellular levels of cAMP (intracellular cAMP; AEA 10 μM, control 34.8): 12.4 pmol/mg protein
- intracellular levels of cAMP (intracellular cAMP; forskolin 50 μM + AEA 10 μM): 8,250 pmol/mg protein

Compound: Nc1ncnc2c1nc(Br)n2[C@@H]1O[C@@H]2COP(=O)(O)O[C@H]2[C@H]1O [8-Br-cAMP]
- prevention of AEA lowering of Hoechst 33342 efflux (BCRP [2]; 8-Br-cAMP 1 mM with AEA 10 μM, 24 h, BeWo): completely prevented
- effect itself on Hoechst 33342 transport (BCRP [2]; 8-Br-cAMP 1 mM, 24 h, BeWo): no effect
- attenuation of AEA down-regulation of BCRP expression and efflux activity (BCRP [1]; 8-Br-cAMP 1 mM, 24 h with AEA 10 μM, 24 h, BeWo): abrogated; also recorded: completely attenuated

Compound: CCC(=O)NC[C@H](Cc1ccc(OCCc2nc(-c3ccccc3)oc2C)cc1)N/C(C)=C\C(=O)c1ccc(C(F)(F)F)cc1 [GW6471]
- reversal of the effects of AEA on BCRP (BCRP [1]; BeWo, data not shown): none of these chemicals reversed the effects of AEA

Compound: COc1cc(CNC(=O)CCCC/C=C/C(C)C)ccc1O [Capsaicin]
- effect on BCRP expression (BCRP [1]; capsaicin 1 μM, 24 h, BeWo, data not shown): no effect

Compound: Lucifer yellow
- percent of Lucifer yellow rejection (BCRP [6]; Lucifer yellow 20 μM, BeWo monolayer integrity): 95.3 ± 3.7%

Compound: COc1ccc(C(=O)c2c(C)n(CCN3CCOCC3)c3cc(I)ccc23)cc1 [AM630]
- inhibition of AEA-mediated down-regulation of BCRP mRNA (BCRP [1]; 24 h, BeWo): abrogated; also recorded: completely inhibited

Compound: COc1cccc(-c2cc(=O)c3ccccc3o2)c1N [PD98059]
- reversal of the effects of AEA on BCRP (BCRP [1]; BeWo, data not shown): none of these chemicals reversed the effects of AEA

Compound: C=C[C@@]1(C)CC(=O)[C@]2(O)[C@@]3(C)[C@@H](O)CCC(C)(C)[C@@H]3[C@H](O)[C@H](OC(C)=O)[C@@]2(C)O1 [forskolin]
- reduction in p-CREB binding to the BCRP promoter (BCRP promoter; co-treatment with AEA 10 μM and forskolin 50 μM): 12%
- effect on AEA-mediated reduction of Hoechst 33342 efflux (BCRP [2]; [14]): had no effect
- CREB phosphorylation (CREB; forskolin 50 μM): consistently increased
- inhibition of AEA-mediated reduction of BCRP transcription (BCRP [1]; [14]): partially inhibited
- intracellular levels of cAMP (intracellular cAMP; forskolin 50 μM): 12,800 pmol/mg protein
